Results taken from ChEMBL document CHEMBL1129608, “Phosphodiester amidates of allenic nucleoside analogues: anti-HIV activity and possible mechanism of action” (J Med Chem, 1996).

How the values were obtained:
[1] = Kinetic hydrolysis catalyzed by pig liver esterase at pH 1.2; type: ADME, Sus scrofa
[2] = Kinetic hydrolysis catalyzed by pig liver esterase at pH 7.4 and 37 degree C; type: ADME, Sus scrofa
In short: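 Substrate at 2.2 × 10⁻³ M in 0.02 M Na₂HPO₄, pH 7.4, with pig liver esterase (200 units per 1 mL), stirred at 37 °C. Aliquots were taken at set times and analysed by reverse-phase C18 HPLC (water–CH₃CN gradient) to follow loss of substrate and give the half-life.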

[3] = system: L1210 (Mus musculus); experiment: Compound was evaluated for the inhibitory activity in a clonogenic assay with murine leukemia L1210 cells
[4] = system: ATH-8 cell line; experiment: Compound was evaluated for the inhibition of replication and cytopathic effect of HIV-1 in ATH8 cells; type: functional, cell-based, Homo sapiens
In short: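 ATH8 (CD4+) cells, 2 × 10⁵, were exposed to HIV-1 LAI (500 TCID50) for 45 min and then cultured with compound. Total viable cells were counted on day 7. Percent protection was calculated as viable cells (infected plus drug minus infected alone) divided by (uninfected minus infected alone) × 100. Cytotoxicity was 100 × (1 − viable cells with drug / viable cells alone).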

[5] = Kinetic hydrolysis catalyzed by pig liver esterase at pH 9.8; type: ADME, Sus scrofa
[6] = system: ATH-8 cell line; experiment: Compound was evaluated for the cytotoxicity in ATH8 cells; settings: Homo sapiens
[7] = system: L1210; experiment: Compound was evaluated for the clonogenic assay with murine leukemia L1210 cells; type: functional; settings: Mus musculus, read-out: ID50 (the source's name)

| half-life [1] [h] | half-life [2] [h] | EC50 ([4]; ath-8) [nM] | half-life [5] [h] | Structure (SMILES) | ID50 [3] [nM] | IC50 [6] [nM] | IC50 [7] [nM] | EC50 ([4]; Homo sapiens, ATH-8) [nM] |
| --- | --- | --- | --- | --- | --- | --- | --- | --- |
| 24.4 | 8.5 | 880 | 2.52 | COC(=O)C(C)NP(=O)(OCC=C=Cn1cnc2c(N)ncnc21)Oc1ccccc1 (stereo in doubt; 2a) | > 300000 |  |  |  |
|  |  |  |  | Nc1ncnc2c1ncn2C=C=CCO |  | 3000 | 150000 | 14000 |
|  |  | 210 |  | COC(=O)C(C)NP(=O)(OCC=C=Cn1cnc2c(N)ncnc21)Oc1ccccc1 (stereo in doubt; 4a) |  |  |  |  |
